ChEMBL document CHEMBL4613265, “Novel Human Neutral Sphingomyelinase 2 Inhibitors as Potential Therapeutics for Alzheimer's Disease” (J Med Chem, 2020)
Calls of active or inactive are those of the source. The calls are words filed in the database; no cut-off is given here.

Experiments:
[1] = Stability in human liver microsomes assessed as parent compound remaining at 1 uM measured after 60 mins in absence of NADPH by LC-MS/MS analysis; format: ADME, Microsome; conditions: liver microsomes, read-out: Stability
In short: (§1)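 Cofactor-free control for cofactor-independent degradation. Mouse or human liver microsomes at 0.2 mg/mL, 1 μM compound (final), 100 mM potassium phosphate at pH 7.4, no NADPH regenerating system. Adding microsomes started the reaction; run in triplicate. Sampled at 60 min and quenched with three volumes of ice-cold acetonitrile spiked with internal standard.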

[2] = system: HeLa S3; assay: Cytotoxicity against human HeLaS3 cells by XTT assay; format: cell-based
[3] = Stability in mouse liver microsomes assessed as parent compound remaining at 1 uM measured after 60 mins in absence of NADPH by LC-MS/MS analysis; format: ADME, Microsome; conditions: liver microsomes, read-out: Stability; in short: as §1
[4] = system: CCRF-CEM; assay: Cytotoxicity against human CCRF-CEM cells by XTT assay; format: cell-based
[5] = target: Phosphatidylinositol 4-kinase alpha (Homo sapiens) (UniProt P42356); assay: Inhibition of PI4K3alpha (unknown origin)
Phosphatidylinositol 4-kinase alpha (Homo sapiens), sequence (P42356 whole entry, looked up): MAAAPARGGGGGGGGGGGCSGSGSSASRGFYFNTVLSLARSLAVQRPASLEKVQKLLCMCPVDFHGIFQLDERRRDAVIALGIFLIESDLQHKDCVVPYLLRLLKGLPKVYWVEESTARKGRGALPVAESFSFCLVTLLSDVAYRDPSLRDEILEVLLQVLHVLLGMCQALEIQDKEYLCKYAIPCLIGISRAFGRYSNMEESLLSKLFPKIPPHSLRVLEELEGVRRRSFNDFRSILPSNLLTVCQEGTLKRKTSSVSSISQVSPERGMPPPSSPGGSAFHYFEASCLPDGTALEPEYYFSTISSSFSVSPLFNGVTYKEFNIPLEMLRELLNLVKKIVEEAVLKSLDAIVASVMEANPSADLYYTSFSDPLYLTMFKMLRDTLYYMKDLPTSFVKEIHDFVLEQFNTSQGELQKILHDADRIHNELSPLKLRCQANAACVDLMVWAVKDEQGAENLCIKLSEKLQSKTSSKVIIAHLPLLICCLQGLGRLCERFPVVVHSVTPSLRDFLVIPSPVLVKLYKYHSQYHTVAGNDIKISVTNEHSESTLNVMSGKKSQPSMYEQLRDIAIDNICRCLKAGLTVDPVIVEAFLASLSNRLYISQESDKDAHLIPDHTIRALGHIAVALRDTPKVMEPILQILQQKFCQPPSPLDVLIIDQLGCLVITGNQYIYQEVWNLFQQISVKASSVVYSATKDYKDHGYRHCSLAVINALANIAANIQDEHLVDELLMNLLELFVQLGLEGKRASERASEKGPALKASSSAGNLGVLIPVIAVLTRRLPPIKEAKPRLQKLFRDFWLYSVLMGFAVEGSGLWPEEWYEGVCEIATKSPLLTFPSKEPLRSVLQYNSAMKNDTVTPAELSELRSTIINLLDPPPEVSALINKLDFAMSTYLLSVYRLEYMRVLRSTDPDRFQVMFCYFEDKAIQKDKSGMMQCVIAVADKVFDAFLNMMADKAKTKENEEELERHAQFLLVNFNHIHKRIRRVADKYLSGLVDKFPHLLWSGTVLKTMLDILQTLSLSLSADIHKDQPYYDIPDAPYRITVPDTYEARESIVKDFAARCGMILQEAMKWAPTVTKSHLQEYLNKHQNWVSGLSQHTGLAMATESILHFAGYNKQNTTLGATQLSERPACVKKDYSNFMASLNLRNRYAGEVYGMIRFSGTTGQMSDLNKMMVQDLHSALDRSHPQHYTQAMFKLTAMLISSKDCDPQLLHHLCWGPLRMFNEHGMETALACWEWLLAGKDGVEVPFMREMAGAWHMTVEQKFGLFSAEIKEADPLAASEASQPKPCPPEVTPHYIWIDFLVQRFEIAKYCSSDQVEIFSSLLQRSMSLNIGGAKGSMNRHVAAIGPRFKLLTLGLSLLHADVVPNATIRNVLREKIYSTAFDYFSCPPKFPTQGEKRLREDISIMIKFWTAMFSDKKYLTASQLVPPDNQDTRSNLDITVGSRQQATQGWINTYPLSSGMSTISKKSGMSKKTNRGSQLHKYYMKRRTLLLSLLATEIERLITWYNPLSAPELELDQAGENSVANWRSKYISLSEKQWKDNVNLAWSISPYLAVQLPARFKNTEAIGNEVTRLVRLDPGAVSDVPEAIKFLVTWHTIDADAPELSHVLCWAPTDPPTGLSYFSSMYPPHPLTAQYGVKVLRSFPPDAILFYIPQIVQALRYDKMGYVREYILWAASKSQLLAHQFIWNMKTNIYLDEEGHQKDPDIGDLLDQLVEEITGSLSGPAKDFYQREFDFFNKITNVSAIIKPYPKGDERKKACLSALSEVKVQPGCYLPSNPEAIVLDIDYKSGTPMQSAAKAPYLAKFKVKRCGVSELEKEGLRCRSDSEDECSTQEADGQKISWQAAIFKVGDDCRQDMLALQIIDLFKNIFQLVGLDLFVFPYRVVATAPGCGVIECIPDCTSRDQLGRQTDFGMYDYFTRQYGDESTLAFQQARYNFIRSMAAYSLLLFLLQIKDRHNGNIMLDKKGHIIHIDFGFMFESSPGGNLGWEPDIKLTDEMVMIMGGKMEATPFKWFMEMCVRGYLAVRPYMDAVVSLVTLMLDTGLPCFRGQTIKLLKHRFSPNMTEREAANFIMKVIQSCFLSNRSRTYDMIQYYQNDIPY

[6] = system: HepG2; assay: Cytotoxicity against human HepG2 cells by XTT assay; format: cell-based
[7] = system: HL-60; assay: Cytotoxicity against human HL60 cells by XTT assay; format: cell-based
[8] = target: Phosphatidylinositol 4-kinase beta (Homo sapiens, UniProt Q9UBF8); assay: Inhibition of PI4K3beta (unknown origin)
Phosphatidylinositol 4-kinase beta, sequence (Q9UBF8 whole entry): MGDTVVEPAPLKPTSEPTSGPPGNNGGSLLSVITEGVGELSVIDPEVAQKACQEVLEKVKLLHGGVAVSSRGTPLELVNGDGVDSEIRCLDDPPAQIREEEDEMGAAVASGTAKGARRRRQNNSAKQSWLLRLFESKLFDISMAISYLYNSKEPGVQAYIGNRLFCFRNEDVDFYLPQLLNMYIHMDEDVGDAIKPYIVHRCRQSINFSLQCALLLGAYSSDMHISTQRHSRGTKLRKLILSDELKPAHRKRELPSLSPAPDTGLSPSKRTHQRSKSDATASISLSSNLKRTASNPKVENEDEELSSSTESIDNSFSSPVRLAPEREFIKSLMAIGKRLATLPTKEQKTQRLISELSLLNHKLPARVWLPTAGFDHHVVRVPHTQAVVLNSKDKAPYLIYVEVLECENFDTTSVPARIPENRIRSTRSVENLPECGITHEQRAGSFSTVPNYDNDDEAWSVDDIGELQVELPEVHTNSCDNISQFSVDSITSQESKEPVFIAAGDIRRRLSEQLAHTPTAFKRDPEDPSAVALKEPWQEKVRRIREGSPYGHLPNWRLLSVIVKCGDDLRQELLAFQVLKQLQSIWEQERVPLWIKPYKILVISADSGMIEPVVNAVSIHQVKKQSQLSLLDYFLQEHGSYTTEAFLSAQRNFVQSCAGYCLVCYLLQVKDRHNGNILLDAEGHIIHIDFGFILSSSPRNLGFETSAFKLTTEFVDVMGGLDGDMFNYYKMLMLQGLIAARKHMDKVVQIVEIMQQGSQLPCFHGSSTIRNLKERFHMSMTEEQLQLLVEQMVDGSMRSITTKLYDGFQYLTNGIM

[9] = target: T1, Sphingomyelin phosphodiesterase 3 (Homo sapiens, UniProt Q9NY59); assay: Inhibition of human recombinant full-length nSMase expressed in HEK293 cells using sphingomyelin as substrate measured after 1 hr by alkaline phosphatase, choline oxidase and horseradish peroxidase dependent H2O2 detection-coupled amplex reagent based fluorescence assay
T1 sequence (Q9NY59 whole entry): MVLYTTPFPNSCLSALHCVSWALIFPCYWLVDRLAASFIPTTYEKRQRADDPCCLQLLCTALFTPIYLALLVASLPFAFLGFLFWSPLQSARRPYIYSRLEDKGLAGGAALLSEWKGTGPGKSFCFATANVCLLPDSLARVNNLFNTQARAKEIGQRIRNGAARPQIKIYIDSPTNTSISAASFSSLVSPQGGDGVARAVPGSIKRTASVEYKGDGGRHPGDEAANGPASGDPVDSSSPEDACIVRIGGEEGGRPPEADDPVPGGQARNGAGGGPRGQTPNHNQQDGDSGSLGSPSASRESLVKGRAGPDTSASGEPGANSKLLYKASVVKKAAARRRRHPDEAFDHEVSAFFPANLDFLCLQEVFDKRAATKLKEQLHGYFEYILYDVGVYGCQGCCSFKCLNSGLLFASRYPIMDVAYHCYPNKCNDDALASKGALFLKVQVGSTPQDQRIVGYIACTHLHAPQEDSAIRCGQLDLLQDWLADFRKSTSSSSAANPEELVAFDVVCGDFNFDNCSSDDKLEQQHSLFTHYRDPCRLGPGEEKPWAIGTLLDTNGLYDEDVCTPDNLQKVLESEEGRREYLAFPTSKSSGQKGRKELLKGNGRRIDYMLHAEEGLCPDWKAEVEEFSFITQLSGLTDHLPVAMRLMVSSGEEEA

[10] = system: Mus musculus; assay: Suppression of cognitive dysfunction in 5XFAD transgenic B6SJLF1/J mouse model of Alzheimer's disease assessed as body weight gain at 10 mg/kg, ip administered daily for 5 months measured during compound dosing; format: functional, organism-based
In short: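 Male and female hemizygous 5XFAD and WT littermates were dosed from age 3 months with 10 mg/kg ip daily or vehicle (5% DMSO, 5% Tween 80, 90% PBS), n = 13–16. Body weight was followed to study day 150 (8 months). Groups were compared by two-way ANOVA.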

[11] = Cmax in 5XFAD transgenic B6SJLF1/J mouse plasma at 10 mg/kg, ip by LC-MS/MS analysis; format: ADME, organism-based; parameters: dose 10 mg/kg, route intraperitoneal
In short: (§2)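 Hemizygous 5XFAD mice aged 11 months received one terminal ip dose of 10 mg/kg in NMP–Tween 80–saline (2.5:5:92.5 v/v/v). […] Extraction by acetonitrile protein precipitation with losartan as internal standard, then LC–MS/MS. Noncompartmental analysis: Cmax and Tmax observed; AUC to 6 h by log–linear trapezoidal rule.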

[12] = Drug metabolism in mouse liver microsomes assessed as CYP450-mediated O-dealkylation at 1 uM measured after 60 mins in presence of NADPH generating system by LC-MS/MS analysis; format: ADME; conditions: 1 h
In short: (§3)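 Mouse or human liver microsomes at 0.2 mg/mL, compound at 1 μM final. Controls run without cofactors. Quenched at 60 min with cold acetonitrile containing internal standard; read as % remaining.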

[13] = system: Cytochrome P450; assay: Drug metabolism in human liver microsomes assessed as CYP450-mediated O-dealkylation at 1 uM measured after 60 mins in presence of NADPH generating system by LC-MS/MS analysis; format: ADME; conditions: 1 h; in short: as §3
[14] = AUClast in 5XFAD transgenic B6SJLF1/J mouse brain at 10 mg/kg, ip by LC-MS/MS analysis; format: ADME, organism-based; in short: as §2
[15] = AUClast in 5XFAD transgenic B6SJLF1/J mouse plasma at 10 mg/kg, ip by LC-MS/MS analysis; format: ADME, organism-based; in short: as §2
[16] = Tmax in 5XFAD transgenic B6SJLF1/J mouse plasma at 10 mg/kg, ip by LC-MS/MS analysis; format: ADME, organism-based; in short: as §2
[17] = system: Cytochrome P450; assay: Drug metabolism in human liver microsomes assessed as CYP450-mediated O-demethylated metabolite formation at 1 uM measured after 60 mins in presence of NADPH generating system by LC-MS/MS analysis; format: ADME; conditions: 1 h
[18] = Cmax in 5XFAD transgenic B6SJLF1/J mouse brain at 10 mg/kg, ip by LC-MS/MS analysis; format: ADME, organism-based; parameters: dose 10 mg/kg, route intraperitoneal; in short: as §2
[19] = Tmax in 5XFAD transgenic B6SJLF1/J mouse brain at 10 mg/kg, ip by LC-MS/MS analysis; format: ADME, organism-based; in short: as §2
[20] = system: Mus musculus; assay: Suppression of cognitive dysfunction in 5XFAD transgenic B6SJLF1/J mouse model of Alzheimer's disease assessed as increase in freezing behavior response to 1000 Hz tone conditioned stimulus at 10 mg/kg, ip administered daily for 5 months measured during 120 secs of testing by contextual fear conditioning assay; format: functional, organism-based
In short: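 Dosed daily ip at 10 mg/kg (vehicle 5% DMSO/5% Tween 80/90% PBS) from 3 months, n = 13–16, then tested at 8 months. Day 1: 240 s in chamber with two pairings of a 30 s 1000 Hz tone and a 2 s 0.5 mA footshock, at 120 and 180 s. Day 2: contextual test, 300 s in same chamber. Day 3: novel box for 240 s with tone during last 120 s. Read-out: freezing.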

[21] = Stability in mouse liver microsomes assessed as CYP450-mediated metabolism by measuring parent compound remaining at 1 uM measured after 60 mins in presence of NADPH generating system by LC-MS/MS analysis; format: ADME; conditions: 1 h
In short: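 Liver microsomes from mouse or human, 0.2 mg/mL, with 1 μM compound (final) in 100 mM potassium phosphate at pH 7.4. Adding microsomes started the reaction; triplicates. After 60 min, quenched with 3 volumes of ice-cold acetonitrile containing internal standard.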

SMILES | remaining at 1 h, 1 µM [1] | Activity [2] | remaining at 1 h, 1 µM [3] | Activity [4] | inhibition [5] | Activity [6] | Activity [7] | IC50 [8] | IC50 [9] | further results
COc1ccc(-c2c(C)nc3c(N4CC[C@@H](NC(C)=O)C4)cc(C)nn23)cc1OC | > 95% | Non-Toxic | > 95% | Non-Toxic | inactive | Non-Toxic | Non-Toxic | > 10 µM |  | 
COc1ccc(-c2scc3c(N4CC[C@@H](NC(C)=O)C4)nc(C)nc23)cc1OC | > 95% |  | > 95% |  |  |  |  |  | > 100 µM | 
COc1ccc(-c2c(C)oc3c(N4CC[C@@H](NC(C)=O)C4)cc(C)nc23)cc1OC | > 95% |  | > 95% |  |  |  |  |  | > 100 µM | 
COc1ccc(-c2c(C)nc3c(N4CC[C@@H](NC(=O)Oc5ccccc5)C4)cc(C)nn23)cc1OC |  | Non-Toxic |  | Non-Toxic | inactive | Non-Toxic | Non-Toxic | > 10 µM |  | Activity [10]: Active; Cmax [11]: 7.7 µM; Drug metabolism [12]: Metabolite_Detected; Drug metabolism [13]: Metabolite_Detected; AUC(0-t) [14]: 13 µM·h; AUC(0-t) [15]: 22.1 µM·h; Tmax [16]: 15 min; Drug metabolism [17]: Metabolite_Detected; Cmax [18]: 3.89 µM; Tmax [19]: 30 min; Activity [20]: Active
COc1ccc(-c2c(C)nc3c(NCCNC(C)=O)cc(C)nn23)cc1OC |  | Non-Toxic |  | Non-Toxic | inactive | Non-Toxic | Non-Toxic |  | > 10 µM | 
COc1ccc(-c2c(C)nc3c(N4CC[C@H](NC(C)=O)C4)cc(C)nn23)cc1OC |  | Non-Toxic |  | Non-Toxic | inactive | Non-Toxic | Non-Toxic | > 10 µM |  | 
COc1ccc(-n2c(C)nc3c(N4CC[C@@H](NC(C)=O)C4)nc(C)nc32)cc1OC | > 95% |  | > 95% |  |  |  |  |  | > 100 µM | Parent compound remaining [21]: 104%
